Source: ChEMBL document CHEMBL1806352, “Discovery of imidazo[1,2-b]pyridazines as IKKβ inhibitors. Part 3: exploration of effective compounds in arthritis models” (Bioorg Med Chem Lett, 2011)

Columns and labels:
[1] = Permeability of the compound at pH 7.4 by PAMPA method; format: ADME; details: read-out: permeability
Outline: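 PAMPA was run with the donor filter coated with a phospholipid solution and the acceptor plate filled with acceptor buffer pH 7.4. Plates were incubated 4 h at 25 °C. Compound in both plates was quantified spectrometrically, and effective permeability Pe7.4 was calculated.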

[2] = Octanol-phosphate buffered saline distribution coefficient, log D of the compound at pH 7.4; format: physicochemical
Outline: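 PBS pH 7.4 and 1-octanol were mutually pre-saturated for over 12 h. Compound (200 µM) was dissolved in one phase, an equal volume of the other phase was added, and the mixture was shaken 30 min at room temperature. Both phases were assayed by HPLC or LC/MS. Log D7.4 was calculated as log of the octanol/PBS peak area ratio.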

[3] = Plasma concentration in BALB/c mouse at 30 mg/kg, po after 90 mins; format: ADME, organism-based; set-up: dose 30 mg/kg, route oral
[4] = Apparent permeability across MDCK cells at 10 uM after 1 hr by LC/MS/MS analysis; format: ADME, cell-based, Canis lupus familiaris; details: dog
Outline: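 MDCK cells were grown 6 days on transwells to form monolayers. Compound (10 µM in transport buffer, pH 6.0) was added apically. The basolateral side held buffer at pH 7.4 with 4% BSA, and metoprolol served as positive control. After 1 h at 37 °C, basolateral concentration was measured by LC/MS/MS. Papp was calculated from flux over 3600 s across a 0.33 cm² filter.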

[5] = Cmax in Wister-Lewis rat at 30 mg/kg, po; format: ADME, organism-based; set-up: dose 30 mg/kg, route oral; details: in vivo
Outline: (§1)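 Fed female Wistar–Lewis rats (7–8 weeks old, n = 3) were given 30 mg/kg orally as a suspension in 0.5% (w/v) methyl cellulose. Blood samples (0.3 ml) were taken at 0.5, 1, 2, 4, 8 and 24 h. Plasma levels were measured by LC/MS/MS and analysed non-compartmentally.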

[6] = Tmax in Wister-Lewis rat at 30 mg/kg, po; format: ADME, organism-based; set-up: dose 30 mg/kg, route oral; details: in vivo; outline: as §1
[7] = Oral steady-state volume of distribution in Wister-Lewis rat at 30 mg/kg, po; format: ADME, organism-based; set-up: dose 30 mg/kg, route oral; details: in vivo, read-out: Vss/F; outline: as §1
[8] = Cmax in BALB/c mouse at 30 mg/kg, po; format: ADME, organism-based; set-up: dose 30 mg/kg, route oral; details: in vivo
Outline: (§2)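 Fed female BALB/c mice (7 weeks old, n = 3) received a single oral dose of 30 mg/kg suspended in 0.5% (w/v) methyl cellulose. Blood was drawn at 0.5, 1, 2, 4, 8 and 24 h, and plasma was stored at −20 °C. Drug was quantified by LC/MS/MS, and parameters were derived by non-compartmental analysis.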

[9] = Mean residence time in Wister-Lewis rat at 30 mg/kg, po; format: ADME, organism-based; set-up: dose 30 mg/kg, route oral; details: in vivo; outline: as §1
[10] = Oral steady-state volume of distribution in BALB/c mouse at 30 mg/kg, po; format: ADME, organism-based; set-up: dose 30 mg/kg, route oral; details: in vivo, read-out: Vss/F; outline: as §2
[11] = AUC (0 to 24 hrs) in BALB/c mouse at 30 mg/kg, po; format: ADME, organism-based; set-up: time < 24 hr, dose 30 mg/kg, route oral; details: plasma; outline: as §2
[12] = Mean residence time in BALB/c mouse at 30 mg/kg, po; format: ADME, organism-based; set-up: dose 30 mg/kg, route oral; details: in vivo; outline: as §2
[13] = Tmax in BALB/c mouse at 30 mg/kg, po; format: ADME, organism-based; set-up: dose 30 mg/kg, route oral; details: in vivo; outline: as §2
[14] = AUC (0 to 24 hrs) in Wister-Lewis rat at 30 mg/kg, po; format: ADME, organism-based; set-up: time < 24 hr, dose 30 mg/kg, route oral; details: plasma; outline: as §1

Papp [1] [×10⁻⁶ cm/s] | logD [2] | concentration at […] [3] [ng/mL] | Structure (SMILES) | also measured
> 50 | 3.1 | 540 | CCCNc1ccc2ncc(-c3ccc(C(=O)NC[C@@H]4C[C@@H](F)CN4)c(F)c3)n2n1 | 
> 50 | 2.6 | 440 | O=C(NCCN1CCCC1)c1ccc(-c2cnc3ccc(NCC4CC4)nn23)cc1 | Papp at 1 h, 10 µM [4]: 2.3 ×10⁻⁶ cm/s
40 | 3 | 150 | CSCCCNc1ccc2ncc(-c3ccc(C(=O)NC[C@@H]4C[C@@H](F)CN4)c(F)c3)n2n1 | 
37 | 3.3 | 110 | O=C(NC[C@@H]1C[C@@H](F)CN1)c1ccc(-c2cnc3ccc(NCCCCCF)nn23)cc1F | 
0.84 | 1.8 |  | O=C(NC[C@@H]1CCCN1)c1ccc(-c2cnc3ccc(NCC4CC4)nn23)cc1 | 
19 | 1.8 | 140 | O=C(NC[C@@H]1CCCN1)c1ccc(-c2cnc3ccc(NCC4CC4)nn23)cc1F | 
> 50 | 3.1 | 380 | O=C(NC[C@@H]1C[C@@H](F)CN1)c1ccc(-c2cnc3ccc(NCC4CC4)nn23)cc1F | Papp at 1 h, 10 µM [4]: 4.2 ×10⁻⁶ cm/s; Cmax [5]: 4100 ng/mL; Tmax [6]: 4 h; Vd/F [7]: 6.5 L/kg; Cmax [8]: 260 ng/mL; MRT [9]: 4.9 h; Vd/F [10]: 78 L/kg; AUC(0-t) at 24 h [11]: 888 ng·h/mL; MRT [12]: 2.3 h; Tmax [13]: 1 h; AUC(0-t) at 24 h [14]: 23100 ng·h/mL
> 50 | 3.5 | 600 | CCCCNc1ccc2ncc(-c3ccc(C(=O)NC[C@@H]4C[C@@H](F)CN4)c(F)c3)n2n1 | 
11 | 2 |  | O=C(NCCN1CCCC1)c1ccc(-c2cnc3ccc(NCC4CC4)nn23)nc1 | 
> 50 | 2.8 | 420 | O=C(NC[C@@H]1C[C@@H](F)CN1)c1ccc(-c2cnc3ccc(NCCCCF)nn23)cc1F | 
> 50 | 2.8 |  | CSCCNc1ccc2ncc(-c3ccc(C(=O)NC[C@@H]4C[C@@H](F)CN4)c(F)c3)n2n1 | 
14 | 2.2 |  | O=C(NC[C@@H]1CCCN1)c1ccc(-c2cnc3ccc(NCC4CC4)nn23)cc1Cl | 
 | 3.4 |  | CCCN(C[C@@H]1C[C@@H](F)CN1)C(=O)c1ccc(-c2cnc3ccc(NCC4CC4)nn23)cc1 | 
> 50 | 3.3 | 1400 | O=C(NC[C@@H]1C[C@@H](F)CN1)c1ccc(-c2cnc3ccc(NC4CCC4)nn23)cc1F | Papp at 1 h, 10 µM [4]: 7 ×10⁻⁶ cm/s; Cmax [5]: 16000 ng/mL; Tmax [6]: 2.8 h; Vd/F [7]: 1.7 L/kg; Cmax [8]: 750 ng/mL; MRT [9]: 5.1 h; Vd/F [10]: 32 L/kg; AUC(0-t) at 24 h [11]: 1860 ng·h/mL; MRT [12]: 2 h; Tmax [13]: 1 h; AUC(0-t) at 24 h [14]: 95300 ng·h/mL
> 50 | 2.7 | 110 | CN(C)CCNC(=O)c1ccc(-c2cnc3ccc(NCC4CC4)nn23)cc1F | Papp at 1 h, 10 µM [4]: 6.2 ×10⁻⁶ cm/s
 | 5 |  | O=C(c1ccc(-c2cnc3ccc(NCC4CC4)nn23)cc1)N(Cc1ccc(Cl)cc1)C[C@@H]1C[C@@H](F)CN1 | 
> 50 | 2.8 | 290 | O=C(NCCN1CCCC1)c1ccc(-c2cnc3ccc(NCC4CC4)nn23)cc1F | Papp at 1 h, 10 µM [4]: 5.6 ×10⁻⁶ cm/s
 | 2.5 |  | CN(C)CCNC(=O)c1ccc(-c2cnc3ccc(NCC4CC4)nn23)cc1 | Papp at 1 h, 10 µM [4]: 2.1 ×10⁻⁶ cm/s
14 | 2 |  | CN(C)CCNC(=O)c1ccc(-c2cnc3ccc(NCC4CC4)nn23)nc1 | 
> 50 | 3.6 | 660 | O=C(NC[C@@H]1C[C@@H](F)CN1)c1ccc(-c2cnc3ccc(NC4CCCC4)nn23)cc1F | 
> 50 | 4 | 93 | CCCCCNc1ccc2ncc(-c3ccc(C(=O)NC[C@@H]4C[C@@H](F)CN4)c(F)c3)n2n1 | 
33 | 2.5 | 480 | O=C(NC[C@@H]1C[C@@H](F)CN1)c1ccc(-c2cnc3ccc(NCCCF)nn23)cc1F | 
